Measurements: ChEMBL document CHEMBL1154099, “Synthesis and evaluation of in vitro anti-microbial and anti-tubercular activity of 2-styryl benzimidazoles” (2009)
≈ marks a conversion by molar mass, not a printed value.

Columns and labels:
Format in all cases: functional
Staphylococcus aureus = assay: Antibacterial activity against Staphylococcus aureus ATCC 25923 after 18 to 20 hrs by twofold tube dilution method
Summary of the method: (§1)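 Bacterial cultures grown 18–24 h at 37 ± 1 °C in Mueller–Hinton Broth. Testing by twofold tube dilution in Mueller–Hinton Broth, pH 7.4. Inoculated broth-only tubes served as controls. MIC taken as the lowest concentration preventing visible growth.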

Klebsiella pneumoniae = assay: Antibacterial activity against Klebsiella pneumoniae ATCC 13883 after 18 to 20 hrs by twofold tube dilution method; summary of the method: as §1
Enterococcus faecalis = assay: Antibacterial activity against Enterococcus faecalis ATCC 29212 after 18 to 20 hrs by twofold tube dilution method; summary of the method: as §1
Aspergillus fumigatus = assay: Antifungal activity against Aspergillus fumigatus after 48 hrs by twofold tube dilution method
Summary of the method: (§2)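 Fungi maintained in Sabouraud Dextrose Broth for 48 h at 25 ± 1 °C. Testing by twofold dilution in Sabouraud Dextrose Broth, pH 7.4, with DMSO stocks serially diluted from 125 to 1 µg/ml. Inoculated broth-only tubes served as controls. After 48 h at 25 ± 1 °C, the last tube showing no growth was recorded as the MIC.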

Candida albicans = assay: Antifungal activity against Candida albicans ATCC 10145 after 48 hrs by twofold tube dilution method; settings: ATCC 10145, 48 h; summary of the method: as §2
Escherichia coli = assay: Antibacterial activity against Escherichia coli ATCC 25922 after 18 to 20 hrs by twofold tube dilution method; summary of the method: as §1
[1] = test system: Mycobacterium tuberculosis; assay: Antitubercular activity against Mycobacterium tuberculosis H37Rv by microplate alamar blue assay
Summary of the method: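 M. tuberculosis H37Rv, with compounds that reached at least 90% inhibition in the primary screen. Serial dilution to lower concentrations, microplate Alamar blue assay. MIC taken as the lowest inhibitory concentration. Streptomycin used as reference.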

[2] = test system: Mycobacterium tuberculosis; assay: Antitubercular activity against Mycobacterium tuberculosis H37Rv at 7.25 ug/ml by microplate alamar blue assay
Summary of the method: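 M. tuberculosis H37Rv (ATCC 27294) in BACTEC 12B medium, broth microdilution with microplate Alamar blue read-out. Primary screen at a single concentration of 7.25 µg/ml. Result expressed as percent inhibition.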

Compound | MIC (Staphylococcus aureus) | MIC (Klebsiella pneumoniae) | MIC (Enterococcus faecalis) | MIC (Aspergillus fumigatus) | MIC (Candida albicans) | MIC (Escherichia coli) | MIC [1] | inhibition at 7.25 µg/mL [2]
O=[N+]([O-])c1ccc2[nH]c(/C=C/c3cccc(O)c3)nc2c1 | 4 µg/mL (≈ 14.2 µM) | 31.2 µg/mL (≈ 111 µM) | 31.2 µg/mL (≈ 111 µM) | 62.5 µg/mL (≈ 222 µM) | 31.2 µg/mL (≈ 111 µM) | 31.2 µg/mL (≈ 111 µM) | > 75 µg/mL | –
Oc1cccc(/C=C/c2nc3cc(Br)ccc3[nH]2)c1 | 1 µg/mL (≈ 3.17 µM) | 4 µg/mL (≈ 12.7 µM) | 1 µg/mL (≈ 3.17 µM) | 8 µg/mL (≈ 25.4 µM) | 4 µg/mL (≈ 12.7 µM) | 4 µg/mL (≈ 12.7 µM) | > 75 µg/mL | –
Cc1ccc(/C=C/c2nc3cc(Br)ccc3[nH]2)cc1 | 31.2 µg/mL (≈ 99.8 µM) | 8 µg/mL (≈ 25.5 µM) | 31.2 µg/mL (≈ 99.8 µM) | 8 µg/mL (≈ 25.5 µM) | 4 µg/mL (≈ 12.8 µM) | 16 µg/mL (≈ 51.1 µM) | > 75 µg/mL | 63%
COc1ccc(/C=C/c2nc3cc(Br)ccc3[nH]2)cc1OC | 2 µg/mL (≈ 5.57 µM) | 8 µg/mL (≈ 22.3 µM) | 2 µg/mL (≈ 5.57 µM) | 2 µg/mL (≈ 5.57 µM) | 1 µg/mL (≈ 2.78 µM) | 31.2 µg/mL (≈ 87 µM) | > 75 µg/mL | 54%
O=[N+]([O-])c1ccc2[nH]c(/C=C/c3ccc(Cl)cc3Cl)nc2c1 | 31.2 µg/mL (≈ 93.5 µM) | 62.5 µg/mL (≈ 187 µM) | 31.2 µg/mL (≈ 93.5 µM) | 31.2 µg/mL (≈ 93.5 µM) | 16.1 µg/mL (≈ 48.2 µM) | 62.5 µg/mL (≈ 187 µM) | > 75 µg/mL | 45%
OC(Cn1cncn1)(Cn1cncn1)c1ccc(F)cc1F [FLUCONAZOLE] | – | – | – | 2 µg/mL (≈ 6.53 µM) | 2 µg/mL (≈ 6.53 µM) | – | – | –
CN[C@@H]1[C@H](O[C@H]2[C@H](O[C@H]3[C@H](O)[C@@H](O)[C@H](N=C(N)N)[C@@H](O)[C@@H]3N=C(N)N)O[C@@H](C)[C@]2(O)C=O)O[C@@H](CO)[C@H](O)[C@H]1O [STREPTOMYCIN] | – | – | – | – | – | – | – | 100%
Brc1ccc2[nH]c(/C=C/c3ccccc3)nc2c1 | 2 µg/mL (≈ 6.69 µM) | 31.2 µg/mL (≈ 104 µM) | 16.1 µg/mL (≈ 53.9 µM) | 8 µg/mL (≈ 26.7 µM) | 8 µg/mL (≈ 26.7 µM) | 16.1 µg/mL (≈ 53.9 µM) | > 75 µg/mL | 83%
O=[N+]([O-])c1ccc2[nH]c(/C=C/c3ccccc3)nc2c1 | 8 µg/mL (≈ 30.2 µM) | 4 µg/mL (≈ 15.1 µM) | 31.2 µg/mL (≈ 118 µM) | 16.1 µg/mL (≈ 60.8 µM) | 16.1 µg/mL (≈ 60.8 µM) | 31.2 µg/mL (≈ 118 µM) | > 75 µg/mL | –
O=C(O)c1cn(C2CC2)c2cc(N3CCNCC3)c(F)cc2c1=O [CIPROFLOXACIN] | 0.78 µg/mL (≈ 2.35 µM) | 0.19 µg/mL (≈ 0.573 µM) | 0.7 µg/mL (≈ 2.11 µM) | – | – | – | – | –
Brc1ccc2[nH]c(/C=C/c3ccc4c(c3)OCO4)nc2c1 | 8 µg/mL (≈ 23.3 µM) | 16.1 µg/mL (≈ 47 µM) | 31.2 µg/mL (≈ 91.1 µM) | 31.2 µg/mL (≈ 91.1 µM) | 31.2 µg/mL (≈ 91.1 µM) | 31.2 µg/mL (≈ 91.1 µM) | > 75 µg/mL | –
COc1ccc(/C=C/c2nc3cc([N+](=O)[O-])ccc3[nH]2)cc1OC | 31.2 µg/mL (≈ 96.1 µM) | 16.1 µg/mL (≈ 49.6 µM) | 31.2 µg/mL (≈ 96.1 µM) | 31.2 µg/mL (≈ 96.1 µM) | 16.1 µg/mL (≈ 49.6 µM) | 31.2 µg/mL (≈ 96.1 µM) | > 75 µg/mL | –
Cc1ccc(/C=C/c2nc3cc([N+](=O)[O-])ccc3[nH]2)cc1 | 4 µg/mL (≈ 14.3 µM) | 16.1 µg/mL (≈ 57.7 µM) | 16.1 µg/mL (≈ 57.7 µM) | 31.2 µg/mL (≈ 112 µM) | 31.2 µg/mL (≈ 112 µM) | 62.5 µg/mL (≈ 224 µM) | > 75 µg/mL | –
O=[N+]([O-])c1ccc2[nH]c(/C=C/c3ccc4c(c3)OCO4)nc2c1 | 31.2 µg/mL (≈ 101 µM) | 62.5 µg/mL (≈ 202 µM) | 31.2 µg/mL (≈ 101 µM) | 16.1 µg/mL (≈ 52.1 µM) | 16.1 µg/mL (≈ 52.1 µM) | 31.2 µg/mL (≈ 101 µM) | > 75 µg/mL | –
Clc1ccc(/C=C/c2nc3cc(Br)ccc3[nH]2)c(Cl)c1 | 16.1 µg/mL (≈ 43.8 µM) | 2 µg/mL (≈ 5.43 µM) | 8 µg/mL (≈ 21.7 µM) | 16.1 µg/mL (≈ 43.8 µM) | 31.2 µg/mL (≈ 84.9 µM) | 31.2 µg/mL (≈ 84.9 µM) | > 75 µg/mL | 76%
